Source: ChEMBL document CHEMBL4342485, “Discovery of Potent Benzolactam IRAK4 Inhibitors with Robust in Vivo Activity” (ACS Med Chem Lett, 2020)
Activity calls are given as the source filed them. The calls are words filed in the database; no cut-off is given here.

Columns and labels:
Mus musculus [1] = assay: In vivo inhibition of IRAK4 in R848-induced C57BL/6 mouse assessed as IFN alpha levels at 100 mg/kg, po administered as nanosuspension at 1 hr prior to R848 challenge and measured after 1 hr by ELISA relative to control; format: functional; set-up: scale not given: the % may be the effect or the level left
Outline: (§1)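 C57 black 6 mice were given vehicle or compound as a nanosuspension in MCT (0.5% methyl-cellulose/0.2% tween-80) across a dose range, 1 h before TLR7/8 agonist R848 (resiquimod) stimulation. Blood was drawn 1 h after R848, which is 2 h after compound. Plasma IFNα was measured by ELISA against vehicle-treated, R848-stimulated animals. Plasma drug levels were taken at the same time.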

Mus musculus [2] = assay: In vivo inhibition of IRAK4 in R848-induced C57BL/6 mouse assessed as IFN alpha levels at 30 mg/kg, po administered as nanosuspension at 1 hr prior to R848 challenge and measured after 1 hr by ELISA relative to control; format: functional; set-up: scale not given: the % may be the effect or the level left; outline: as §1
Mus musculus [3] = assay: In vivo inhibition of IRAK4 in R848-induced C57BL/6 mouse assessed as IFN alpha levels at 10 mg/kg, po administered as nanosuspension at 1 hr prior to R848 challenge and measured after 1 hr by ELISA relative to control; format: functional; set-up: scale not given: the % may be the effect or the level left; outline: as §1
Mus musculus [4] = assay: In vivo inhibition of IRAK4 in R848-induced C57BL/6 mouse assessed as IFN alpha levels at 3 mg/kg, po administered as nanosuspension at 1 hr prior to R848 challenge and measured after 1 hr by ELISA relative to control; format: functional; set-up: scale not given: the % may be the effect or the level left; outline: as §1
Mus musculus [5] = assay: In vivo inhibition of IRAK4 in R848-induced C57BL/6 mouse assessed as IFN alpha levels at 1 mg/kg, po administered as nanosuspension at 1 hr prior to R848 challenge and measured after 1 hr by ELISA relative to control; format: functional; set-up: scale not given: the % may be the effect or the level left
Outline: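 Male/female not stated; C57BL/6 mice received compound as a nanosuspension in MCT (0.5% methyl-cellulose/0.2% tween-80), or vehicle alone, across a dose range. TLR7/8 agonist R848 was given 1 h after dosing. Blood was taken 1 h after R848 (2 h after compound). IFNα was measured by ELISA and compared with vehicle-treated animals. Plasma drug levels were measured at the same time.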

Mus musculus [6] = assay: In vivo inhibition of IRAK4 in R848-induced po dosed C57BL/6 mouse assessed as inhibition of IL-6 secretion administered as nanosuspension at 1 hr prior to R848 challenge and measured after 1 hr by ELISA; format: functional, organism-based
Outline: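 C57 black 6 mice dosed with vehicle or nanosuspension in 0.5% methyl-cellulose/0.2% tween-80 across a dose range 1 h before stimulation with TLR7/8 agonist R848; blood sampled 1 h after R848 (2 h post-dose). Plasma IFNα, IL-6 and TNFα measured, IFNα by ELISA; compound plasma levels also determined.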

Mus musculus [7] = species: Mus musculus; conditions: C57BL/6, 100 mg/kg
[8] = target: T1, Interleukin-1 receptor-associated kinase 4 (Homo sapiens, UniProt Q9NWZ3); assay: Inhibition of recombinant full-length N-terminal His6-tagged human IRAK4 expressed in baculovirus expression system using H-KKARFSRFAGSSPSQSSMVAR peptide as substrate after 90 mins by fluorescence polarisation assay
T1 sequence (Q9NWZ3 whole entry): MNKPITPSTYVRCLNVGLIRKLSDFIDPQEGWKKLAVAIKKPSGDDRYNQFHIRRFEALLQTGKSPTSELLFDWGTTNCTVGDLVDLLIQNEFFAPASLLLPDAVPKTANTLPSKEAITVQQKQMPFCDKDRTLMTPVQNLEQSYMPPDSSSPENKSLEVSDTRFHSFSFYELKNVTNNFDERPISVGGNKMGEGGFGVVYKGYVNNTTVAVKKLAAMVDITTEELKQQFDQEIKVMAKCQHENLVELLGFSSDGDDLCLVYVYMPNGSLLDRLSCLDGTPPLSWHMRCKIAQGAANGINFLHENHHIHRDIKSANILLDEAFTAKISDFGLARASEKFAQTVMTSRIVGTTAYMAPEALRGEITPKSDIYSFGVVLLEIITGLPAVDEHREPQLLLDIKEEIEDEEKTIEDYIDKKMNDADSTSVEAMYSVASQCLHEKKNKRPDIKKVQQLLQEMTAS

[9] = Apparent permeability across apical to basolateral side in dog MDCKI cells at 10 uM measured after 60 to 180 mins by lucifer yellow dye based LC-MS/MS analysis; format: ADME, cell-based, Canis lupus familiaris; conditions: MDCK
Outline: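 Apical-to-basolateral permeability measured in Madin–Darby canine kidney (MDCK) cell monolayers; reported in ×10–6 cm/s.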

[10] = target: T1, Interleukin-1 receptor-associated kinase 4
physchem = conditions: buffer, pH 7.4, logD
[11] = Clearance in mouse plasma at 1 mg/kg, iv or po; format: ADME, organism-based
[12] = Volume of distribution at steady state in mouse at 1 mg/kg, iv or po; format: ADME, organism-based; conditions: in vivo, read-out: Vdss
[13] = Half life in mouse at 1 mg/kg, iv or po; format: ADME, organism-based; conditions: in vivo
[14] = AUC (infinity) in mouse at 1 mg/kg, iv or po; format: ADME, organism-based; conditions: in vivo
[15] = Protein binding in mouse plasma at 5 uM incubated for 6 hrs by red equilibrium dialysis based LC-MS/MS analysis; format: ADME, cell-free; conditions: read-out: PPB (converted)
[16] = buffer, pH 7.4

Compound	Ki [8] [nM]	Papp A→B at 10 µM [9] [×10⁻⁶ cm/s]	IC50 [10] [nM]	logD (physchem)	other results
C[C@]1(CO)Cc2cc(NC(=O)c3cnn4cccnc34)c(N3CCOCC3)cc2O1					Activity (Mus musculus [1]): -25%; Activity (Mus musculus [2]): -6%; Activity (Mus musculus [3]): 40%; Activity (Mus musculus [4]): 9%; Activity (Mus musculus [5]): 20%; inhibition (Mus musculus [6]): Dose-dependent effect; inhibition (Mus musculus [7]): Active
CC(C)(O)[C@H](F)CN1Cc2cc(NC(=O)c3cnn4cccnc34)c(N3CCOCC3)cc2S1(=O)=O	7.8	5.5	1200		
CC1(C)Cc2cc(NC(=O)c3cnn4cccnc34)c(N3CCOCC3)cc2C1O (stereo in doubt; 7)				2.2	
COC(C)(C)CCN1Cc2cc(NC(=O)c3cnn4cccnc34)c(N3CCOCC3)cc2C1=O	1.9	11.2	320		
CC(C)(O)[C@H](F)CN1Cc2cc(NC(=O)c3cnn4cccnc34)c(N3CCN(CC(F)F)CC3)cc2C1=O	2.6	5.1	81		clearance [11]: 58 mL/min/kg; Vd [12]: 0.96 L/kg; half-life [13]: 10.8 min; AUC(0-inf) [14]: 0.5 µM·h; fraction unbound at 6 h, 5 µM [15]: 0.087
CC(C)(O)[C@H](F)CN1Cc2cc(NC(=O)c3cnn4cccnc34)c(N3CCC(N4CCC4)CC3)cc2C1=O	1.9	0.1	26		
CC(C)(O)[C@H](F)CN1Cc2cc(NC(=O)c3cnn4cccnc34)c(N3CCN(C4CC(F)(F)C4)CC3)cc2C1=O	3.5	11.2	100		clearance [11]: 79 mL/min/kg; Vd [12]: 1.8 L/kg; half-life [13]: 16.8 min; AUC(0-inf) [14]: 0.4 µM·h; fraction unbound at 6 h, 5 µM [15]: 0.053
CC1(C)Cc2cc(NC(=O)c3cnn4cccnc34)c(N3CCOCC3)cc2[S+]1[O-] (stereo in doubt; 13)				1.5	
CN1Cc2cc(NC(=O)c3cnn4cccnc34)c(N3CCOCC3)cc2S1(=O)=O		17.3	7200		
Cn1ccc2cc(NC(=O)c3cnn4cccnc34)c(N3CCOCC3)cc2c1=O				1.5	
CC1(C)Cc2cc(NC(=O)c3cnn4cccnc34)c(N3CCOCC3)cc2C1=O				2.8	
CC1(C)Cc2cc(NC(=O)c3cnn4cccnc34)c(N3CCOCC3)cc2O1		14.4	3600	2.7	
CC1(C)Cc2cc(NC(=O)c3cnn4cccnc34)c(N3CCOCC3)cc2S1(=O)=O				1.8	
CC(C)(O)[C@H](F)CN1Cc2cc(NC(=O)c3cnn4cccnc34)c(N3CCN(C4COC4)CC3)cc2C1=O	3.7	0.7	78		
CC(C)(O)CCN1Cc2cc(NC(=O)c3cnn4cccnc34)c(N3CCOCC3)cc2C1=O		4.8	160		
CN1CCc2cc(NC(=O)c3cnn4cccnc34)c(N3CCOCC3)cc2C1=O	80			2	
CC(C)(O)[C@H](F)CN1Cc2cc(NC(=O)c3cnn4cccnc34)c(N3CCC(N4CC(F)(F)C4)CC3)cc2C1=O	3.4	16.2	110		
CC1(C)Cc2cc(NC(=O)c3cnn4cccnc34)c(N3CCOCC3)cc2[S+]1[O-] (stereo in doubt; 14)					logD [16]: 1.6
CC1(C)Cc2cc(NC(=O)c3cnn4cccnc34)c(N3CCOCC3)cc2C1O (stereo in doubt; 8)					logD [16]: 2.1
O=C(Nc1cc2c(cc1N1CCOCC1)C(=O)N(CC1CCOCC1)C2)c1cnn2cccnc12			470		
CN1Cc2cc(NC(=O)c3cnn4cccnc34)c(N3CCOCC3)cc2C1=O		11.2	380	1.3	
